Screens deposited in PubChem by Johns Hopkins Ion Channel Center.
TRPC4 potent – allosterically enhances the mouse TRPC4 cation channel; HEK293 TRPC4beta/mu-opioid, DAMGO EC20, Fluo-4 Ca2+ flux; hits give high values; B-score at 10 µM; actives 0.42% (n = 310,000);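 active = B-score of calcium response area above 5 SD of library B-scores, with initial fluorescence ratio within 5 SD of library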;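 note: B-score of integrated fluorescence ratio over time as area under calcium response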
Target sequence (Q9QUQ5 whole entry, looked up): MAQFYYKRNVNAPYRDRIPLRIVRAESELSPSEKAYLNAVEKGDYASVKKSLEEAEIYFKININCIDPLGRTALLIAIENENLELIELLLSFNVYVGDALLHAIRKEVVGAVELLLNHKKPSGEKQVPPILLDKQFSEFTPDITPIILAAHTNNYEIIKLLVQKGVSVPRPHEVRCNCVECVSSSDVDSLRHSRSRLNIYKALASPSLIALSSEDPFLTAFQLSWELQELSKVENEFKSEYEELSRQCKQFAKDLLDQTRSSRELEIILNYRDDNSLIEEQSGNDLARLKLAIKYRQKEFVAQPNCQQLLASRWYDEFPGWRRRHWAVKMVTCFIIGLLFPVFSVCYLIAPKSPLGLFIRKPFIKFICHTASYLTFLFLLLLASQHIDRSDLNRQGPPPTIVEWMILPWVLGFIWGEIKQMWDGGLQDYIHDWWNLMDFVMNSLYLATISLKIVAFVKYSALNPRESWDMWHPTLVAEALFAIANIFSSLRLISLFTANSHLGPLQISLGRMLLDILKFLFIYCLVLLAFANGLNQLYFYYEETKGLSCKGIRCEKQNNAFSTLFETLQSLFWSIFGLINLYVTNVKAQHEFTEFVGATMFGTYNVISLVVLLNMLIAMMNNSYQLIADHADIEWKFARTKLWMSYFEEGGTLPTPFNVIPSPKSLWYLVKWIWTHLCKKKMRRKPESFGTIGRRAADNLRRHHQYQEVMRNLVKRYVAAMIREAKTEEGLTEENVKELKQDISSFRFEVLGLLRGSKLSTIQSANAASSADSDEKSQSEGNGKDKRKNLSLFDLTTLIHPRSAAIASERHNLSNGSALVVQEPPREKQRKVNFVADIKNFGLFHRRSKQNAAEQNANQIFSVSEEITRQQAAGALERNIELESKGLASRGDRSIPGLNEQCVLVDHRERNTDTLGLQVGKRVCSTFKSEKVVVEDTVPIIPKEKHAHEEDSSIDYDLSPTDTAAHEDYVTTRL
TRPC6 act – activators of mouse TRPC6 channel. Q61143. HEK293-TRPC6 membrane potential dye fluorescence; hits give high values. B-score at 10 µM. actives 0.13% (n = 310,000). AID 2550;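 active = B-score of the integrated fluorescence ratio above library mean plus 3 SD, and starting fluorescence ratio within library mean plus 5 SD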;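 note: higher score means more depolarization so channel activation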
TRPC6 inh – mouse TRPC6 channel inhibition | HEK293-TRPC6, membrane potential dye, ACh-evoked depolarization; hits give low values | B-score at 10 µM | actives 1.1% (n = 310,000) | AID 2553;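 active = B-score under library mean minus 3 SD, initial fluorescence not abnormally high, positive integrated signal ratio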;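 note: B-score derived from integrated fluorescence ratio over the kinetic read; more negative B-score means stronger inhibition of depolarization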
TRPC4 block – TRPC4 (mouse) channel inhibition | Q9QUQ5 | HEK293 TRPC4beta/mu-opioid, DAMGO-evoked Fluo4 calcium flux; hits give low values | B-score at 10 µM | actives 0.39% (n = 300,000) | AID 2247;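 active = B-score over 3 SD under the library average, no early fluorescence shift, positive overall ratio signal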
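Assay system: HEK293 cells with stable TRPC4beta plus mu-opioid receptor expression; Probe or stimulus: DAMGO in two steps, submaximal then maximal; Dosing: single-point compound dosing; Measured by: Fluo4 calcium-dye fluorescence, kinetic read; Read-out basis: B score from integrated Fluo4 fluorescence ratio.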
TRPC4 agonist – activators of mouse TRPC4 channel; HEK293 TRPC4beta/mu-opioid, Fluo4 calcium fluorescence; hits give high values; B-score at 10 µM; actives 0.49% (n = 310,000); Q9QUQ5;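 active = B-score above 5 SD of library B-scores, and initial fluorescence ratio not above library mean plus 5 SD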;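 note: positive B-score marks a calcium rise read as TRPC4 activation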
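Material: HEK293 stable line with TRPC4beta plus mu-opioid receptor; technique: Fluo4 calcium-sensitive dye fluorescence, kinetic, 1 Hz baseline; timing: Fluo4 dye loading 45 min at room temperature, 110 s recording; controls: assay buffer as low control, maximal DAMGO as high control; read-out: integrated baseline-normalised fluorescence ratio, converted to per-well B score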
TRPC4 sel inh 2 – mouse TRPC4 off-target activity of TRPC6 inhibitors, second screen; shares compounds with TRPC6 inh; HEK293 TRPC4/MOR, membrane potential dye fluorescence; channel activated by saturating DAMGO dose; inhibition, % at 10 µM; actives 42% (n = 920); AID 2776;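 active = compounds whose fluorescence signal differed from control wells by over 3 SD, either direction, in both duplicate plates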
TRPC4 spec – selectivity of TRPC6 inhibitors: effect on mouse TRPC4; shares compounds with TRPC6 inh; HEK293 TRPC4/mu-opioid, membrane potential fluorescence; activity change, negative = inhibition, % at 10 µM; actives 61% (n = 920);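 active = rise or fall in signal beyond 3 SD of buffer-only wells in both replicate plates, either sign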;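 note: integrated kinetic ratio of fluorescence range over baseline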
HEK293 MPD ctr 2-1 – parental HEK293 nonspecific activity of TRPC6 inhibitors, second screen. shares compounds with TRPC6 inh. parental HEK293 membrane potential dye fluorescence; maximal acetylcholine challenge after compound addition. signal change vs control, % at 10 µM. actives 31% (n = 920). AID 2779;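 active = membrane potential signal moving either way by over 3 SD of the maximum-effect control, in both duplicate plates, meaning non-specific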
HEK293 MPD ctr-1 – checks TRPC6 inhibitor effects in parental HEK293 cells; shares compounds with TRPC6 inh; parental HEK293 membrane potential dye fluorescence; membrane potential signal change, % at 10 µM; actives 60% (n = 920); AID 2780;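 active = membrane potential signal shifting up or down by more than 3 SD of buffer-only wells, on both duplicate plates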
HEK293 MPD ctr-2 – parental HEK293 nonspecific activity of TRPC6 modulators | shares compounds with TRPC6 inh | membrane potential dye fluorescence | membrane potential signal change, % at 10 µM | actives 51% (n = 2,400);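 active = membrane potential signal moves up or down beyond 5 SD from buffer-only wells, on both duplicate plates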
HEK293 MPD ctr 2-2 – parental HEK293 nonspecific activity of TRPC6 modulators, second screen. inhibition, % at 10 µM. membrane potential dye fluorescence; after compound, maximal acetylcholine stimulation. actives 14% (n = 2,400). shares compounds with TRPC6 inh;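 active = membrane potential signal drops by more than 5 SD from the mean control signal, in both duplicate plates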;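 note: plate controls were acetylcholine ECmax control wells for no effect and buffer only wells for full effect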
TRPC4 ctr mod – tests whether TRPC6 modulators also affect mouse TRPC4. shares compounds with TRPC6 inh. actives 69% (n = 2,400). HEK293 TRPC4/mu-opioid, membrane potential fluorescence. percent change from control (negative = decrease, positive = increase), % at 10 µM;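 active = membrane potential signal moved up or down beyond 5 SD of buffer control wells, in both duplicate plates, actives on both sides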;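 note: plate controls were assay buffer wells for no effect and DAMGO maximal-effect wells for full effect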
TRPC4/MOR inh 2 – second check of whether TRPC6 modulators also affect mouse TRPC4. shares compounds with TRPC6 inh. HEK293 TRPC4/mu-opioid, membrane potential dye fluorescence; stimulated with maximal-effect DAMGO. inhibition, % at 10 µM. actives 55% (n = 2,400);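 active = drop in membrane potential signal beyond 5 SD of the control wells in both duplicate plates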;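 note: TRPC4 counter screen for TRPC6 hits run under conditions tuned for TRPC6 not TRPC4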
TRPC6 block conf – confirmation of mouse TRPC6 inhibitors. AID 488960. inhibition, % at 10 µM. actives 43% (n = 3,300). HEK293-TRPC6, membrane potential dye, ACh-evoked depolarization. shares compounds with TRPC6 inh;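 active = fluorescence ratio falls more than 5 SD below the full-stimulation control mean, in both duplicate runs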;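 note: integrated fluorescence ratio of peak minus minimum over baseline after agonist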
TRPC6 act conf – mouse TRPC6 activator confirmation. shares compounds with TRPC6 inh. HEK293-TRPC6 membrane potential dye fluorescence, FDSS. activation, % at 10 µM. actives 11% (n = 2,800);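 active = ratio signal rise beyond 5 SD above unstimulated control wells' mean, seen in both duplicate runs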;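 note: plate controls were buffer EC0 wells for no effect and acetylcholine ECmax response for full effect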
* hit, by the source's call. The list is not random: actives were taken first. Their share in the collection is about 2.3%.

`CCC(=O)N/C(=N/c1nc(C)cc(C)n1)Nc1cccc(OC)c1` gave TRPC4 potent inactive, TRPC6 act inactive, TRPC6 inh -5.8*, TRPC4 block inactive, TRPC4 agonist inactive, HEK293 MPD ctr-2 inactive, HEK293 MPD ctr 2-2 inactive, TRPC4 ctr mod inactive, TRPC4/MOR inh 2 inactive, TRPC6 block conf inactive and TRPC6 act conf inactive.
`COC(=O)C1=C(N)c2c(F)cccc2C1(C#N)c1ccc(F)cc1` (stereo unspecified) gave TRPC4 potent inactive, TRPC6 act inactive, TRPC6 inh inactive, TRPC4 block inactive and TRPC4 agonist inactive.
Screening CCCN(CCC)CCCNc1ccc(C(=O)Nc2cccc(OC)c2)cc1[N+](=O)[O-] returned TRPC4 potent inactive, TRPC6 act inactive, TRPC6 inh -7.3*, TRPC4 block inactive, TRPC4 agonist inactive, TRPC4 sel inh 2 55%*, TRPC4 spec -18%*, HEK293 MPD ctr 2-1 inactive, HEK293 MPD ctr-1 inactive, TRPC6 block conf inactive and TRPC6 act conf inactive.
Screening COc1ccc(-c2nc3n(c2C)CCC3)cc1 returned TRPC4 potent inactive, TRPC6 act inactive, TRPC6 inh -5.8*, TRPC4 block inactive, TRPC4 agonist inactive, HEK293 MPD ctr-2 -266%*, HEK293 MPD ctr 2-2 inactive, TRPC4 ctr mod -36%*, TRPC4/MOR inh 2 44%*, TRPC6 block conf inactive and TRPC6 act conf inactive.
CCOc1ccc(-c2nc(CSCC(=O)NC3CC3)c(C)o2)cc1 was read as TRPC4 potent inactive, TRPC6 act inactive, TRPC6 inh inactive, TRPC4 block inactive and TRPC4 agonist inactive.
Screening CC1=CC(=C(C#N)c2nc3ccccc3s2)C=C(C)N1CC1CCCO1 (stereo unspecified) returned TRPC4 potent inactive, TRPC6 act inactive, TRPC6 inh -9.8*, TRPC4 block inactive, TRPC4 agonist inactive, HEK293 MPD ctr-2 486%*, HEK293 MPD ctr 2-2 inactive, TRPC4 ctr mod -92%*, TRPC4/MOR inh 2 inactive, TRPC6 block conf inactive and TRPC6 act conf inactive.
For COCCCNC(=S)Nc1ccc(S(=O)(=O)Nc2cc(OC)nc(OC)n2)cc1 the results were TRPC4 potent inactive, TRPC6 act inactive, TRPC6 inh inactive, TRPC4 block inactive and TRPC4 agonist inactive.
Cc1c(NC(=O)C2(c3ccc(Cl)cc3)CCCC2)c(=O)n(-c2ccccc2)n1C was read as TRPC4 potent inactive, TRPC6 act inactive, TRPC6 inh -6.6*, TRPC4 block inactive, TRPC4 agonist inactive, TRPC4 sel inh 2 inactive, TRPC4 spec inactive, HEK293 MPD ctr 2-1 inactive, HEK293 MPD ctr-1 inactive, TRPC6 block conf inactive and TRPC6 act conf inactive.
For Cc1ccc(-n2c(-c3cccc(C)c3)n[nH]c2=S)cc1 the results were TRPC4 potent inactive, TRPC6 act inactive, TRPC6 inh -18*, TRPC4 block inactive, TRPC4 agonist inactive, HEK293 MPD ctr-2 inactive, HEK293 MPD ctr 2-2 inactive, TRPC4 ctr mod inactive, TRPC4/MOR inh 2 inactive, TRPC6 block conf inactive and TRPC6 act conf inactive.
For CCN(CC)CCNc1nc(-n2nc(C)cc2C)nc2sc3c(c12)CC(C)(C)OC3 the results were TRPC4 potent inactive, TRPC6 act inactive, TRPC6 inh -6.3*, TRPC4 block inactive, TRPC4 agonist inactive, HEK293 MPD ctr-2 inactive, HEK293 MPD ctr 2-2 inactive, TRPC4 ctr mod inactive, TRPC4/MOR inh 2 40%*, TRPC6 block conf inactive and TRPC6 act conf inactive.
O=C1CCC([N+](=O)[O-])C(c2ccccc2C(F)(F)F)N1 (stereo unspecified) was read as TRPC4 potent inactive, TRPC6 act inactive, TRPC6 inh -5.1*, TRPC4 block inactive, TRPC4 agonist inactive, HEK293 MPD ctr-2 inactive, HEK293 MPD ctr 2-2 inactive, TRPC4 ctr mod inactive, TRPC4/MOR inh 2 inactive, TRPC6 block conf inactive and TRPC6 act conf inactive.
`Cc1cc(C)n2c(nc3ccccc32)c1C(=O)NN` gave TRPC4 potent inactive, TRPC6 act inactive, TRPC6 inh inactive, TRPC4 block inactive and TRPC4 agonist inactive.
`COC(=O)C1=C(C)N(c2cc(C)cc(C)c2)/C(=C/c2ccc(O)cc2)C1=O` gave TRPC4 potent inactive, TRPC6 act inactive, TRPC6 inh -7.7*, TRPC4 block inactive, TRPC4 agonist inactive, HEK293 MPD ctr-2 inactive, HEK293 MPD ctr 2-2 inactive, TRPC4 ctr mod -16%*, TRPC4/MOR inh 2 67%*, TRPC6 block conf inactive and TRPC6 act conf inactive.
Screening COc1cccc(-c2nn(C)c3sc(C(=O)NCc4ccco4)cc23)c1 returned TRPC4 potent inactive, TRPC6 act inactive, TRPC6 inh inactive, TRPC4 block inactive and TRPC4 agonist inactive.
For O=[N+]([O-])c1cccc(OCCCN2CCC(Cc3ccccc3)CC2)c1 the results were TRPC4 potent inactive, TRPC6 act inactive, TRPC6 inh -7.1*, TRPC4 block inactive, TRPC4 agonist inactive, TRPC4 sel inh 2 16%*, TRPC4 spec -12%*, HEK293 MPD ctr 2-1 inactive, HEK293 MPD ctr-1 -224%*, TRPC6 block conf 88%* and TRPC6 act conf inactive.
